Measurements from different studies.
Protocols differ between the studies behind these lines.
Target: Serine/threonine-protein kinase VRK2 (VRK2, Homo sapiens, UniProt Q86Y07)

SMILES | assay | test system | conditions | measurement | value
CCN(CC)CCNC(=O)c1c(C)[nH]c(/C=C2\C(=O)Nc3ccc(F)cc32)c1C | enzyme activity, inhibitor |  | 0.3 µM | inhibition | -19%
Cn1c2c(c3ccc(Cl)c(Cl)c31)C(C#N)C1(CCOCC1)NC2=O (stereo not drawn) | thermal stability, DSF |  | 10 µM | ΔTm | 0 °C
Cc1ccc(NC(=O)c2ccc(C)c(C(F)(F)F)c2)cc1C#Cc1nn(C2CCC(O)CC2)c2ncnc(N)c12 (stereo not drawn) | cell-free assay |  | 10 µM | remaining signal | 85%
Cn1c2c(c3ccccc31)C(C#N)C(C)(C)NC2=O (stereo not drawn) | thermal stability, DSF |  | 10 µM | ΔTm | 0.2 °C
CC(C)(O)[C@H]1CC[C@H](Nc2ccc3ncc(-c4cccc(C(F)(F)F)c4)n3n2)CC1 | enzyme activity, inhibitor |  | 1 µM | remaining activity | 81.2%
COc1cc(Cl)c(C(=O)N[C@@H](CN[C@H]2CC[C@@H](N)CC2)Cc2ccc(C#N)cc2)cc1-c1ccc(CN[C@H](C)c2ccc(C)cc2)o1 | enzyme activity, inhibitor |  | 1 µM | remaining activity | 91%
C[C@H](c1ccc(F)cc1)N(Cc1cccc(C(=O)O)c1)C(=O)c1cnc2ccccc2c1 | cell-free assay, competition with immobilised ligand |  | 1 µM | remaining binding | 100%
CC(C)(C)c1nc2c(s1)c1nc(N)ncc1c1ccc(NS(=O)(=O)c3c(F)cccc3F)c(F)c12 | enzyme activity, inhibitor, radiometric |  | 1 µM | remaining activity | 116%
CCC1(CC)NC(=O)c2c(c3ccc(Cl)c(Cl)c3n2C)C1C#N (stereo not drawn) | thermal stability, DSF |  | 10 µM | ΔTm | 0.1 °C
CNC(=O)c1cc(Oc2ccc(NC(=O)Nc3ccc(Cl)c(C(F)(F)F)c3)cc2)ccn1 | enzyme activity, inhibitor |  | 0.3 µM | inhibition | -15%
N#CC1c2c([nH]c3c(Cl)c(Cl)ccc23)C(=O)NC12CCCCC2 (racemic) | thermal stability, DSF |  | 10 µM | ΔTm | -0.3 °C
CN(C)C(=O)Cn1cc(-c2nc([C@@](C)(c3ccc(-c4cnc(N)nc4)cc3)C3CC3)no2)cn1 | cell-free assay, competition with immobilised ligand |  | 1 µM | remaining binding | 92%
CCN(CC)c1ccc(C2=NNC(=O)CC2C)cc1[N+](=O)[O-] (stereo not drawn) | enzyme activity, inhibitor |  | 10 µM | remaining activity | 95%
Cn1c2c(Cl)c(Cl)ccc2c2cc[nH]c(=O)c21 | thermal stability, DSF |  | 10 µM | ΔTm | 0 °C
c1ccc(N2CCN(Cc3nc4ccccc4[nH]3)CC2)nc1 | binding, competition with immobilised ligand |  | 1 µM | remaining binding | 100%
CC1(C)NC(=O)c2[nH]c3c(Cl)c(Cl)ccc3c2C1C#N (stereo not drawn) | thermal stability, DSF |  | 10 µM | ΔTm | -0.1 °C
Cc1cc(-n2nc(Cc3cc(F)cc(C(F)(F)F)c3)nc2C)ccc1C(N)=O | cell-free assay, competition with immobilised ligand |  | 1 µM | remaining binding | 100%
CCN1CCN(Cc2ccc(NC(=O)c3ccc(C)c(Oc4ccnc5[nH]ccc45)c3)cc2C(F)(F)F)CC1 | target engagement in cells, inhibitor, chemoproteomics | Huh-7 | 1 µM | inhibition | -14.2%
CO[C@@H](C)c1c(Nc2ccc([C@H](N(C)C(=O)C3CCS(=O)(=O)CC3)C(F)(F)F)cc2)cnc2cc(Cl)nn12 | cell-free assay, competition with immobilised ligand |  | 1 µM | remaining binding | 100%
Cc1cc(NC(=O)c2cccc3cc(-c4cccc5[nH]nc(N)c45)ccc23)ccc1F | enzyme activity, inhibitor |  | 0.1 µM | activity vs control | 89%
CN(C)CC#Cc1ccc(OCCCc2sc(N3CCc4cccc(C(=O)Nc5nc6ccccc6s5)c4C3)nc2C(=O)O)c(F)c1 | cell-free assay, competition with immobilised ligand |  | 1 µM | remaining binding | 100%
Cc1cnc(NC2CCOCC2)nc1-n1cnc(C(=O)NC(CN)c2cc(F)cc(Cl)c2)c1 (stereo not drawn) | enzyme activity, inhibitor, radiometric |  | 1 µM | remaining activity | 99%
Cc1ccc(Nc2nccc(N(C)c3ccc4c(C)n(C)nc4c3)n2)cc1S(N)(=O)=O | enzyme activity, inhibitor |  | 0.3 µM | inhibition | -16%
N#Cc1ccc(Nc2ccc3[nH]c(=O)[nH]c3c2)c(Cl)c1 | cell-free assay, competition with immobilised ligand |  | 1 µM | remaining binding | 100%
